The record followed here is PubChem BioAssay.

The nature of assay [1]: nonspecific flux increase, KCNQ1-free cells – parental CHO cells, counter-screen for KCNQ1 potentiator project (AID 493006). Conditions: parental CHO-K1 cells, FluxOR thallium flux, at 10 µM; hits give high values. The method, boiled down:
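Assay system: Untransfected host CHO-K1 cells with FluxOR thallium dye | Probe or stimulus: Potassium/thallium depolarization pulse | Schedule: Overnight 37 °C plating, 90 min RT dye, 20 min compound | Detection: Kinetic thallium-flux fluorescence | Read-out: Max-minus-min fluorescence over baseline, percent of buffer-to-R-L3 span | Benchmarks: Low control buffer, high control R-L3 activator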
(In general: The purpose of a counterscreen is to sort out artefacts and off-target activity.)

Assay [2] concerns the target Potassium voltage-gated channel subfamily KQT member 1 (Homo sapiens) (UniProt P51787). Kind of assay: enhancement of KCNQ1 channel thallium flux – FluxOR thallium flux, CHO cells, duplicates, confirmation (AID 493007;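 active = potentiation averaged over duplicate wells exceeding buffer-only control mean by more than 3 SD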;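 as to outcome: cells depolarized by a potassium plus thallium sulfate stimulus after compound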). Conditions: KCNQ1 cell line, FluxOR thallium flux fluorescence, at 10 µM; hits give high values, % of reference activator effect, buffer zero. The procedure, abridged: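 Material: KCNQ1-expressing CHO cell line; Incubation: FluxOR dye loading 90 min, compound exposure 20 min, room temperature; Detection: FluxOR Tl+ flux fluorescence, 10 s baseline plus 110 s recording; Read-out: percent activation between buffer and R-L3 responses; Control set: buffer-only wells as 0% and R-L3 activator as 100%; Replication: duplicate wells per compound.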

Assay [3] deals with Potassium voltage-gated channel subfamily KQT member 2 (Rattus norvegicus) (UniProt O88943). Kind of assay: KCNQ2 thallium flux enhancement – KCNQ2-CHO-K1 cells, selectivity assay for KCNQ1 potentiator project (AID 493009;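 active = mean duplicate potentiation above the buffer control mean plus 5 SD of buffer wells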;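 also: assay conditions were tuned for KCNQ1 rather than KCNQ2 modulators; signal is max minus min fluorescence divided by baseline after thallium stimulus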). Conditions: FluxOR thallium flux fluorescence, at 10 µM; hits give high values, scaled: buffer 0, activator control 100.
Assay [4] addresses Potassium voltage-gated channel subfamily KQT member 1 (Homo sapiens) (UniProt P51787). The experiment in a line: KCNQ1 activators by electrophysiology – IonWorks patch clamp, KCNQ1-CHO cells, orthogonal assay for KCNQ1 potentiator project, confirmation (AID 493184;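 active = current rise at least 3 SD above the untreated control mean in each of two repeat wells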). Conditions: automated patch clamp current, at 10 µM; hits give high values. The method, boiled down: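 assay system = KCNQ1-expressing CHO cells | medium = external bath solution at pH 7.4 | probe or stimulus = 2,000 ms depolarization, -90 to +40 mV | compound dosing = 10 µM final, single point | measured by = automated voltage clamp, amphotericin B perforated patch | measure = percent current increase versus pre-compound level | replication = duplicates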
Background: Patch clamp records ionic current or voltage across a cell membrane.

“And” between values parts separate entries of the source, which are not always exact repeats. Equal entries are not always repeated. The source made the active and inactive calls.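 The calls were made as follows, unless noted: active = duplicate-averaged activation above buffer control mean plus 5 SD of those controls; inactive = the rest.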

Sequence of Potassium voltage-gated channel subfamily KQT member 1 (Homo sapiens) (P51787 whole entry, looked up): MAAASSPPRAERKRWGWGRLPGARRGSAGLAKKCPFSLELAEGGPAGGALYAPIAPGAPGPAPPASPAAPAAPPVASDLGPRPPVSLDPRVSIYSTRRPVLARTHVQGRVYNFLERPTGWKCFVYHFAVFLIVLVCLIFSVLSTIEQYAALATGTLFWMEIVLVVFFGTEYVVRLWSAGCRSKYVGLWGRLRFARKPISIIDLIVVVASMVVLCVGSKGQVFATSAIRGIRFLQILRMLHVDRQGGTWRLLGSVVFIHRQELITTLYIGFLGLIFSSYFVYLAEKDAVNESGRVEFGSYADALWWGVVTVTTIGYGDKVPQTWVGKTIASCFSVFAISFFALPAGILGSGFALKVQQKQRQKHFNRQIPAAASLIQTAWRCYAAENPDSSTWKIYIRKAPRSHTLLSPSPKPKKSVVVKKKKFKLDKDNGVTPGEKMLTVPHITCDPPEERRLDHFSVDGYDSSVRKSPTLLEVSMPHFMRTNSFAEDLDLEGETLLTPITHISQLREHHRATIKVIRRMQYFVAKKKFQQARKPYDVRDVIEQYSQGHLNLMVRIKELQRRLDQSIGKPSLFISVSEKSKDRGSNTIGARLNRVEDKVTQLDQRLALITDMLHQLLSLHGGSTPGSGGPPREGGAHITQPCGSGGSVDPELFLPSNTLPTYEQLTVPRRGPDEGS
Sequence of Potassium voltage-gated channel subfamily KQT member 2 (Rattus norvegicus) (O88943 whole entry, looked up): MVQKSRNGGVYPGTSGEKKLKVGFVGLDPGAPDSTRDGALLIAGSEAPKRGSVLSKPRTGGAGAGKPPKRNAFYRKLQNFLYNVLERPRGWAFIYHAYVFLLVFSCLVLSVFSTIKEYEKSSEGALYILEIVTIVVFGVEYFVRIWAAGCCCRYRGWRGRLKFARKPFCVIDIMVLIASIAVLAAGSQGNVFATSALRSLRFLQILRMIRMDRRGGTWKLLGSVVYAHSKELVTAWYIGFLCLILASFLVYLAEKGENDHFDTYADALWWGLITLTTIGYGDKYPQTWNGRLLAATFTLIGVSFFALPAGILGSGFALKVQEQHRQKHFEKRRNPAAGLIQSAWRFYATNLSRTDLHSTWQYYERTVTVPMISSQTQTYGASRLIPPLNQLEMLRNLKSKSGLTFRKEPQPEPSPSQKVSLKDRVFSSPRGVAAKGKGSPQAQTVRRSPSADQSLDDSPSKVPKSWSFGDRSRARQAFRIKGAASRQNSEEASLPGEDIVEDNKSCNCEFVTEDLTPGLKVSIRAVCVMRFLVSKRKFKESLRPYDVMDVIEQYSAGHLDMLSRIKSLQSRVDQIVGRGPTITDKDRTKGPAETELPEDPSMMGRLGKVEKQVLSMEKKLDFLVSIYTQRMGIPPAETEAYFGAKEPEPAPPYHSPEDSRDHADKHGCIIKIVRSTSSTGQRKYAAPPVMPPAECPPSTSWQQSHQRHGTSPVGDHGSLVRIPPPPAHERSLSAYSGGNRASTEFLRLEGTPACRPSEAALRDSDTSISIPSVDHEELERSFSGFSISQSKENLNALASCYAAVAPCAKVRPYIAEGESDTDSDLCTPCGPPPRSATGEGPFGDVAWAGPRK

Consider `Cc1cc(Cl)n2nc(C)c(-c3ccc(Cl)cc3)c2n1`, for which the activation in assay [1] was 216% (active). For the same compound, the values for the potentiation in assay [2] and in assay [3] were 256% (active) and 340% (active), respectively. For the same compound, the result in assay [4] was inactive.

As to `CCCCn1c(=O)nc2n(-c3ccccc3C)c3ccccc3cc-2c1=O`, the result in assay [1], in assay [2], in assay [3] and in assay [4] was inactive.

For `COc1ccc(/C=C2/SC(=S)N(NS(=O)(=O)c3ccccc3)C2=O)cc1`, in assay [1], the activation was 195% (active). Further, the values for the potentiation in assay [2] and in assay [3] were 84.5% (active) and 180% (active), respectively. Besides, the result in assay [4] was inactive.

In the case of `Cc1ccc(-c2nc3ccccc3c(=O)n2O)cc1`, in assay [1], the activation is 169% (active). Also, the results for the potentiation in assay [2] and in assay [3] were 19% (active) and 171% (active), respectively. The outcome in assay [4] was inactive.

In the case of `CC(=O)CC1(OC(C)=O)C(=O)N(C)c2ccccc21` (stereo not given), the outcome in assay [1], in assay [2], in assay [3] and in assay [4] was inactive.

Regarding `C=CCn1c(=S)[nH]c2scc(-c3cccs3)c2c1=O`, in assay [1], the activation was 620% (active). Further, the potentiation in assay [2] was 274% (active); in assay [3] it was 554% (active). Moreover, the result in assay [4] was inactive.

Take `O=C(Nc1ccc(N2CCN(c3ccc(O)cc3)CC2)cc1)Oc1ccccc1`: the result in assay [1], in assay [2], in assay [3] and in assay [4] was inactive.

Consider `CCN(c1ccccc1)S(=O)(=O)c1ccc(OC)c(NC(=O)COc2ccc(C(C)=O)cc2)c1`, for which the result in assay [1], in assay [2], in assay [3] and in assay [4] was inactive.

Turning to `C=CCOc1ccc(/C=C2\SC(=S)N(NS(=O)(=O)c3ccc(C)cc3)C2=O)cc1`, the activation in assay [1] was 447% (active). For the same compound, the potentiation in assay [2] was 444% (active); in assay [3] it was 852% (active). Moreover, in assay [4], the result was inactive.

`COc1ccc2nc(NC(=S)NC(=O)c3ccco3)sc2c1`: the result in assay [1] and in assay [4] was inactive. The potentiation in assay [2] is 42% (active); in assay [3], 175% (active).

Turning to `CCOC(=O)c1c(-c2ccccc2)oc2ccc(O)c(CN3CCN(C)CC3)c12`, the outcome in assay [1], in assay [2], in assay [3] and in assay [4] was inactive.

With `Cc1ccc(-c2nc3ccccc3o2)cc1NC(=S)NC(=O)c1cc2ccccc2o1`, the outcome in assay [1], in assay [3] and in assay [4] was inactive. The potentiation in assay [2] was 21.5% (active).

Regarding `CNc1ccccc1C(=O)OC(C)C(=O)Nc1ccc(Cl)cn1` (stereo not given), the result in assay [1], in assay [2], in assay [3] and in assay [4] was inactive.

`CCS(=O)(=O)Nc1ccc(C(=O)CC2(O)C(=O)Nc3ccccc32)cc1` (stereo not given): the outcome in assay [1], in assay [2], in assay [3] and in assay [4] was inactive.

`COC(=O)c1cccnc1NC(=S)NC1CCCCC1`: the activation in assay [1] was 208% (active). The potentiation in assay [2] is 36.5% (active); in assay [3], 233% (active). For the same compound, the result in assay [4] was inactive.

Take `O=c1[nH]c2ccc(Cl)cc2c(-c2ccccc2)c1N1CCN(CCO)CC1`: the result in assay [1], in assay [2], in assay [3] and in assay [4] was inactive.

For the compound `N=c1ccn(CC(=O)c2ccc(-c3ccccc3)cc2)cc1`, the result in assay [1], in assay [2], in assay [3] and in assay [4] was inactive.

With `CCn1nc(C)c(CNC(=O)C2CCC(=O)N(Cc3cccc(F)c3)C2)c1C` (stereo not given), the outcome in assay [1], in assay [2], in assay [3] and in assay [4] was inactive.

With `NC(=NCCCCCCN=C(N)/N=C(\N)Nc1ccc(Cl)cc1)/N=C(\N)Nc1ccc(Cl)cc1`, the activation in assay [1] is 240% (active) and 259% (active). The potentiation was 59.5% (active) and 91.5% (active) in assay [2]; 183% (active) and 216% (active) in assay [3]. Besides, in assay [4], the result was inactive.

Turning to `Cc1ccc2nc(NC(=S)NC(=O)c3ccco3)sc2c1`, the activation in assay [1] is 360% (active). Besides, the potentiation in assay [2] is 138% (active); in assay [3], 325% (active). The result in assay [4] was inactive.

For the compound `Cc1ccc(-n2ncc3c(SCC(=O)NNC(=O)c4ccco4)ncnc32)cc1`, the result in assay [1], in assay [2], in assay [3] and in assay [4] was inactive.

As to `O=S(=O)(NC(=S)NC1CCCCC1)c1ccc(Cl)cc1`, in assay [1], the activation was 191% (active). The values for the potentiation in assay [2] and in assay [3] were 56.5% (active) and 199% (active), respectively. In addition, the result in assay [4] was inactive.

As to `CCc1ccc2[nH]c(O)c(N=Nc3nc(-c4ccccc4)cs3)c2c1`, in assay [1], the activation is 186% (active). Besides, the potentiation in assay [2] was 178% (active); in assay [3], 282% (active). For the same compound, the outcome in assay [4] was inactive.

As to `COc1ccccc1N1C(=NC(=O)C(C)Oc2ccccc2)SC2CS(=O)(=O)CC21` (stereo not given), the outcome in assay [1], in assay [2], in assay [3] and in assay [4] was inactive.

For `O=C(NC(=S)N1CCCc2ccccc21)c1ccc(Br)cc1`, in assay [1], the activation is 222% (active). Moreover, the results for the potentiation in assay [2] and in assay [3] were 112% (active) and 300% (active), respectively. Besides, the result in assay [4] was inactive.

`Cc1ccc2nc(NC(=O)c3ccc(Br)o3)sc2c1`: the result in assay [1], in assay [2], in assay [3] and in assay [4] was inactive.

For `Cc1ccnc(NC(=S)NC(=O)c2cncc(Br)c2)c1`, the result in assay [1], in assay [2], in assay [3] and in assay [4] was inactive.

Regarding `O=C(c1ccccc1)N1CCC(CC2CC(c3ccc(Cl)cc3)=NO2)(C(=O)NCC2CCCCC2)CC1` (stereo not given), the result in assay [1], in assay [2], in assay [3] and in assay [4] was inactive.

As to `CCOC(=O)Cn1nc(-c2ccc(F)cc2)cc(Cc2ccccc2)c1=O`, the result in assay [1], in assay [2], in assay [3] and in assay [4] was inactive.

Consider `C=CCn1c(O)c(N=NC(=S)Nc2ccccc2F)c2ccccc21`, for which the activation in assay [1] is 352% (active). Further, the results for the potentiation in assay [2] and in assay [3] were 212% (active) and 416% (active), respectively. Moreover, the outcome in assay [4] was inactive.
